How the values were obtained:
[1] = molecular target: T1, Glucocorticoid receptor (Homo sapiens) (UniProt P04150); experiment: Agonist activity at glucocorticoid receptor in HFF assessed as inhibition of IL1-induced IL-6 production after 18 to 24 hrs relative to Dexamethasone; assay type: functional
T1 sequence (whole entry): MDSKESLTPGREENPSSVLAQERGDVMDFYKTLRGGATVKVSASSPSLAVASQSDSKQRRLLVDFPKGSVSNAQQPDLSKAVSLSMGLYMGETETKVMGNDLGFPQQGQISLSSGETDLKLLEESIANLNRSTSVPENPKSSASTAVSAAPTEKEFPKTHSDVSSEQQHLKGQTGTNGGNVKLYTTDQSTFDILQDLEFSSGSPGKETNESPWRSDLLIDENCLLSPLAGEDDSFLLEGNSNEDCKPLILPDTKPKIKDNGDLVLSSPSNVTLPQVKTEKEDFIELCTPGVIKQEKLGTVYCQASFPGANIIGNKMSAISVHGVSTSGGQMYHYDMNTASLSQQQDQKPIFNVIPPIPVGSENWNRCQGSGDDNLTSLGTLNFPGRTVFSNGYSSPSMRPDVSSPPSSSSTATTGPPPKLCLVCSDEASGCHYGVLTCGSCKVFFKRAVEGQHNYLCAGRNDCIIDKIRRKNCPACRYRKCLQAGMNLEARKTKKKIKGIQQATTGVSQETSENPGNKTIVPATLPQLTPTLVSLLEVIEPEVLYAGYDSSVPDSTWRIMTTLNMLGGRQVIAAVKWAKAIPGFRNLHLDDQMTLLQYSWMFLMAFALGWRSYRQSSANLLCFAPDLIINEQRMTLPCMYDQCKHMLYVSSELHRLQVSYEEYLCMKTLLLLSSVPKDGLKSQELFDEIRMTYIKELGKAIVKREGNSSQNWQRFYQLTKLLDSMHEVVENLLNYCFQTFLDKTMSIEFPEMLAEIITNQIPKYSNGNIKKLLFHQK
Outline: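 Human foreskin fibroblasts stimulated with IL-1 (1 ng/mL) in the presence of test compound, incubated at 37 °C for 18–24 h. IL-6 in the culture medium was quantified by electrochemiluminescence, DELFIA or ELISA. IC50 and % maximal efficacy were reported.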

[2] = molecular target: T2, Glucocorticoid receptor (Homo sapiens, UniProt P04150); experiment: Transactivation activity of glucocorticoid receptor in HFF assessed as induction of aromatase activity by measuring beta-estradiol activity after 18 to 24 hrs by ELISA
T2 sequence (P04150 whole entry): T1 sequence (whole entry)

[3] = molecular target: T1, Glucocorticoid receptor (Homo sapiens); experiment: Transactivation activity of glucocorticoid receptor in HFF assessed as induction of aromatase activity by measuring beta-estradiol activity after 18 to 24 hrs by ELISA relative to Dexamethasone
[4] = molecular target: T2, Glucocorticoid receptor; experiment: Displacement of tetramethylrhodamine-labeled Dexamethasone from human recombinant glucocorticoid receptor expressed in baculovirus infected insect cells by fluorescence polarization assay
[5] = molecular target: T3, Progesterone receptor (Homo sapiens, UniProt P06401); experiment: Displacement of tetramethylrhodamine-labeled RU-486 from human recombinant progesterone receptor expressed in baculovirus infected insect cells by fluorescence polarization assay
T3 sequence (P06401 whole entry): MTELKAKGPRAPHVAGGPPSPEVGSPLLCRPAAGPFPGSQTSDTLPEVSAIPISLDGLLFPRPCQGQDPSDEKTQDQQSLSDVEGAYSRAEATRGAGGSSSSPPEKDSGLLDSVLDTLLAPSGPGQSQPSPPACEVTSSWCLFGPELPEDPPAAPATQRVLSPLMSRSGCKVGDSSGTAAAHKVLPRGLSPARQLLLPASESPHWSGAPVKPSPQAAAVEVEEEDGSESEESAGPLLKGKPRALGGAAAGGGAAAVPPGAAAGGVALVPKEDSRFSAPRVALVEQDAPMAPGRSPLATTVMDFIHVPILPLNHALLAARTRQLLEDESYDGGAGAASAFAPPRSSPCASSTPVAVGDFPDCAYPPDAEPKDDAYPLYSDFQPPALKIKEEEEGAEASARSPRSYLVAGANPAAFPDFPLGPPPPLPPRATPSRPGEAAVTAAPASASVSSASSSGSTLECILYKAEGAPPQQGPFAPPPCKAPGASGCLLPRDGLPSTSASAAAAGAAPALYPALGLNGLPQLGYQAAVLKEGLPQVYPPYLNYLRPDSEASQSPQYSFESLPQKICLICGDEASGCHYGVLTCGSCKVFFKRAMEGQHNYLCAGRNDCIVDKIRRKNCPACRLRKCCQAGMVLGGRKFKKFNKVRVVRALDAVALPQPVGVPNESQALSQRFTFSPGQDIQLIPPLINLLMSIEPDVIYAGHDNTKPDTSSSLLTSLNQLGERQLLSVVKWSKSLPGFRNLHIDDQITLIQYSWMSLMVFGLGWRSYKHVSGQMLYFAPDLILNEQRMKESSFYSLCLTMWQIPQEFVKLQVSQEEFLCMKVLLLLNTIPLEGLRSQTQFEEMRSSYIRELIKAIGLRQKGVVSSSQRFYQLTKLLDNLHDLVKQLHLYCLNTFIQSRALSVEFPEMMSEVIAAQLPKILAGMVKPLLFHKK
Outline: (§1)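 Fluorescence polarization competition assays with recombinant human receptors in lysates of baculovirus-infected insect cells. Reactions contained 1% DMSO and ran 1 h at room temperature.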

[6] = molecular target: T4, Mineralocorticoid receptor (Homo sapiens, UniProt P08235); experiment: Displacement of tetramethylrhodamine-labeled Dexamethasone from human recombinant mineralocorticoid receptor expressed in baculovirus infected insect cells by fluorescence polarization assay; outline: as §1
T4 sequence (P08235 whole entry): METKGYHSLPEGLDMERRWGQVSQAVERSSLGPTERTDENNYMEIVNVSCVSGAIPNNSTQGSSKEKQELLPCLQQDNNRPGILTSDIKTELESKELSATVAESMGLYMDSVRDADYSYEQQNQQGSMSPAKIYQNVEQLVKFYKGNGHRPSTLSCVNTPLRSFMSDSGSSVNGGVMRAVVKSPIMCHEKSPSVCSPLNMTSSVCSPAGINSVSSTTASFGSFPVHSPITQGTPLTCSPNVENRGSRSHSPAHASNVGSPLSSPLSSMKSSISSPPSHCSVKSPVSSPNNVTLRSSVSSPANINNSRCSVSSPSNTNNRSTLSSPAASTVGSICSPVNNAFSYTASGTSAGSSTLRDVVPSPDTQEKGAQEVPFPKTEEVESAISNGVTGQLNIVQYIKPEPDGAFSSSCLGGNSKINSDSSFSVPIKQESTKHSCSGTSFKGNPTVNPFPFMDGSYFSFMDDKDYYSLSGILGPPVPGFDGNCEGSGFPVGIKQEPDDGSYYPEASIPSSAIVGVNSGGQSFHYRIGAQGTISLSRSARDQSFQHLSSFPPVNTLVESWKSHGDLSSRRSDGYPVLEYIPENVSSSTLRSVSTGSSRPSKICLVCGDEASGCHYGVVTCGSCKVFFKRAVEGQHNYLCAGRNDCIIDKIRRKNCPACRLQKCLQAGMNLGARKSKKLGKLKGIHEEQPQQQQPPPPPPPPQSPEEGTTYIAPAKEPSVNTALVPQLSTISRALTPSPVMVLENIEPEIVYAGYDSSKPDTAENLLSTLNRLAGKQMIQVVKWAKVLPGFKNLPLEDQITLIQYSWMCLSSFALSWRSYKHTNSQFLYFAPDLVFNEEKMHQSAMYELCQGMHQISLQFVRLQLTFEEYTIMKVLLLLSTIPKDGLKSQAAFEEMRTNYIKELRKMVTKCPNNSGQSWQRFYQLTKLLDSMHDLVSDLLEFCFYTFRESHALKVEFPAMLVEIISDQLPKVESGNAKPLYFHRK

[7] = molecular target: T2, Glucocorticoid receptor; experiment: Agonist activity at glucocorticoid receptor in HFF assessed as inhibition of IL1-induced IL-6 production after 18 to 24 hrs; assay type: functional

COc1ccc(F)cc1C(C)(C)CC(O)(Cc1cc2ccc(F)cc2[nH]1)C(F)(F)F (racemic)
Efficacy [1]: 94% | EC50 ([2]; read-out: EC50): 33 nM | Efficacy [3]: 84% | IC50 [4]: 30 nM | IC50 [5]: 265 nM | IC50 [6]: 350 nM | IC50 [7]: 29 nM

COc1ccc(F)cc1C(C)(C)CC(O)(Cc1cc2c(C(F)(F)F)cccc2[nH]1)C(F)(F)F (racemic)
Efficacy [1]: 70% | EC50 [2]: Not Active | Efficacy [3]: 30% | IC50 [4]: 160 nM | IC50 [5]: > 2000 nM | IC50 [6]: > 2000 nM | IC50 [7]: 290 nM

CC(C)(CC(O)(Cc1cc2ccccc2[nH]1)C(F)(F)F)c1cccc2c1OCC2 (racemic)
Efficacy [1]: 83% | EC50 ([2]; read-out: EC50): 311 nM | Efficacy [3]: 103% | IC50 [4]: 19 nM | IC50 [5]: 225 nM | IC50 [6]: 400 nM | IC50 [7]: 10 nM

CC(C)(CC(O)(Cc1cc2ccccc2[nH]1)C(F)(F)F)c1cc(F)cc2c1OCC2 (racemic)
Efficacy [1]: 90% | EC50 ([2]; read-out: EC50): 125 nM | Efficacy [3]: 98% | IC50 [4]: 8 nM | IC50 [5]: 255 nM | IC50 [6]: 265 nM | IC50 [7]: 21 nM

COc1ccc(F)cc1C(C)(C)CC(O)(Cc1cc2cccc(F)c2[nH]1)C(F)(F)F (racemic)
Efficacy [1]: 75% | EC50 ([2]; read-out: EC50): 473 nM | Efficacy [3]: 89% | IC50 [4]: 15 nM | IC50 [5]: 930 nM | IC50 [6]: 435 nM | IC50 [7]: 36 nM

C[C@@H]1C[C@H]2[C@@H]3CCC4=CC(=O)C=C[C@]4(C)[C@@]3(F)[C@@H](O)C[C@]2(C)[C@@]1(O)C(=O)CO [DEXAMETHASONE]
IC50 [5]: > 2000 nM

COc1ccc(F)cc1C(C)(C)CC(O)(Cc1cc2cccc(C(F)(F)F)c2[nH]1)C(F)(F)F (racemic)
EC50 ([2]; read-out: EC50): > 2000 nM | IC50 [4]: 120 nM | IC50 [5]: 1750 nM | IC50 [6]: 1650 nM | IC50 [7]: > 2000 nM

COc1ccc(F)cc1C(C)(C)CC(O)(Cc1cc2cccc(C)c2[nH]1)C(F)(F)F (racemic)
Efficacy [1]: 26% | EC50 ([2]; read-out: EC50): > 2000 nM | Efficacy [3]: 26% | IC50 [4]: 56 nM | IC50 [5]: 1450 nM | IC50 [6]: 1040 nM | IC50 [7]: > 2000 nM

COc1ccc(F)cc1C(C)(C)CC(O)(Cc1cc2ccc(C)cc2[nH]1)C(F)(F)F (racemic)
Efficacy [1]: 60% | EC50 ([2]; read-out: EC50): 976 nM | Efficacy [3]: 70% | IC50 [4]: 38 nM | IC50 [5]: 1250 nM | IC50 [6]: 720 nM | IC50 [7]: 334 nM

CC(C)(CC(O)(Cc1cc2ccccc2[nH]1)C(F)(F)F)c1cc(Br)cc2c1OCC2 (racemic)
Efficacy [1]: 88% | EC50 ([2]; read-out: EC50): 45 nM | Efficacy [3]: 99% | IC50 [4]: 32 nM | IC50 [5]: 415 nM | IC50 [6]: 585 nM | IC50 [7]: 16 nM

COc1ccc(F)cc1C(C)(C)CC(O)(Cc1cc2cccc(C#N)c2[nH]1)C(F)(F)F (racemic)
Efficacy [1]: 30% | EC50 ([2]; read-out: EC50): > 2000 nM | IC50 [4]: 27 nM | IC50 [5]: > 2000 nM | IC50 [6]: 1420 nM | IC50 [7]: > 2000 nM

COc1ccc(F)cc1C(C)(C)CC(O)(Cc1cc2ccc(C(F)(F)F)cc2[nH]1)C(F)(F)F (racemic)
EC50 ([2]; read-out: EC50): > 2000 nM | IC50 [4]: 77 nM | IC50 [5]: 1600 nM | IC50 [6]: 910 nM | IC50 [7]: > 2000 nM

COc1ccc(F)cc1C(C)(C)CC(O)(Cc1cc2cc(C)ccc2[nH]1)C(F)(F)F (racemic)
Efficacy [1]: 86% | EC50 ([2]; read-out: EC50): 230 nM | Efficacy [3]: 104% | IC50 [4]: 66 nM | IC50 [5]: 1800 nM | IC50 [6]: 1250 nM | IC50 [7]: 113 nM

CC(C)(C[C@](O)(Cc1cc2ccc(C#N)cc2[nH]1)C(F)(F)F)c1cc(S(C)(=O)=O)cc2c1OCC2
IC50 [4]: 405 nM | IC50 [5]: 1400 nM | IC50 [6]: 405 nM

COc1ccc(F)cc1C(C)(C)CC(O)(Cc1cc2cc(F)ccc2[nH]1)C(F)(F)F (racemic)
Efficacy [1]: 84% | EC50 ([2]; read-out: EC50): 94 nM | Efficacy [3]: 98% | IC50 [4]: 24 nM | IC50 [5]: 405 nM | IC50 [6]: 405 nM | IC50 [7]: 78 nM

— ChEMBL document CHEMBL1909618, “Non-steroidal dissociated glucocorticoid agonists: indoles as A-ring mimetics and function-regulating pharmacophores” (Bioorg Med Chem Lett, 2011)
